Sampled rows, rich in hits. Any-hit rate of the full collection: about 5.1%.
BAP1 block: human BAP1 deubiquitinase inhibition; AID 436; recombinant BAP1, Ub-AMC hydrolysis fluorescence kinetic; stronger effect = lower value; calls only at 20 µM; actives 0.48% (n = 72,000); Q92560;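 active means activity remaining at or below 50% of control, provided the compound also passes the data quality filters; inactive means the rest, including low values that fail the filters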;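 further: 100% = DMSO wells rate and 0% = substrate alone blank rate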
Ecoli tolC: blocks growth of E. coli BW25113 tolC mutant | growth inhibition, % at 10 µM (by protocol) | OD615 | AID 573 | actives 2.2% (n = 65,000);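 active means growth inhibition at or above a cutoff equal to the mean over every tested compound plus 3 SD, cut at about 60% in these data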;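 further: growth measured after 20 h incubation at 37 °C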
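Assay system: tolC-deleted E. coli BW25113. Medium: kanamycin-containing LB broth (50 µg/mL). Dosing: 10 µM final, single dose. Timing: bacterial growth with compound for 20 h at 37 °C. Detection: A615 absorbance measurement. Read-out basis: growth inhibition in percent.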
Hsp90 inh: displaces geldanamycin probe from tumor Hsp90 | actives 0.35% (n = 64,000) | inhibition, % at 30 µM | P07900 | NCI-N417 lysate Hsp90, Cy3B-geldanamycin FP displacement;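 active means inhibition above 50%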;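 further: 0% = tracer plus lysate wells and 100% = tracer alone without lysate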
Ecoli WT expand: blocks growth of wild type E. coli BW25113; OD600 absorbance; growth inhibition, % at 100 µM; actives 0.15% (n = 98,000);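 active means growth inhibition above about 50% at one test dose, limit read from the data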;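 further: growth measured after 20 h incubation at 37 °C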
M1 antagonist: blocks the rat M1 muscarinic receptor response to acetylcholine; P08482; B-score at 10 µM; CHO-M1 cells, Fluo-4 calcium, ACh EC80 antagonist mode; stronger effect = lower value; actives 3.4% (n = 64,000);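 active means calcium fluorescence response, raw or row-and-column corrected B-score, differing from the plate sample mean either way at a set confidence level, mostly lower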
Target sequence (P08482 whole entry, looked up): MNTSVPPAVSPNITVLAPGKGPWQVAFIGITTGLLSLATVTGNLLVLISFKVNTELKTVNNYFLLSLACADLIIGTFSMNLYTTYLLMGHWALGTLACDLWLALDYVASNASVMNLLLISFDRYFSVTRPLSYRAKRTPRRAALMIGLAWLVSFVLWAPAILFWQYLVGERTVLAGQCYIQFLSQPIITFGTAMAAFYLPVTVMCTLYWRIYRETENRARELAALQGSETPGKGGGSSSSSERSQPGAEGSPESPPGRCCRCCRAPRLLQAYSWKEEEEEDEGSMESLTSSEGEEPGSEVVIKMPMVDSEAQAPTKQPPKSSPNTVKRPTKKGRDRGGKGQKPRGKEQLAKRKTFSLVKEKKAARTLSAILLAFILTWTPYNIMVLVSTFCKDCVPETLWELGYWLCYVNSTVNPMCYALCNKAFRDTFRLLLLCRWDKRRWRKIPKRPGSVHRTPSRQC
M1 ag: activates the M1 muscarinic receptor. CHO-M1 cells, Fluo-4 calcium fluorescence, agonist mode; stronger effect = higher value. B-score at 10 µM. actives 3% (n = 64,000);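 active means fluorescence rise, raw or as B-score row- and column-corrected plate score, outside the 99.7% band of its plate's samples, either direction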
BAP1 inh conf: confirmation of human BAP1 enzyme inhibitors | actives 8% (n = 310) | % of control activity, % at 20 µM | shares compounds with BAP1 block | purified BAP1, Ub-ethyl ester hydrolysis, HPLC; stronger effect = lower value;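 active means percent of control activity at or below 60%; inconclusive means HPLC trace unusable from injection failure or solvent front hiding peaks; inactive means the rest, plus ubiquitin peak ratio over a set limit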
M1 agonist conf: rat M1 muscarinic agonism, confirmation; shares compounds with M1 ag; CHO-M1 cells, Fluo-4 calcium fluorescence, agonist mode; actives lie on both sides; fluorescence change (max-min) at 10 µM; actives 19% (n = 1,700); AID 1488;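 active means fluorescence change differs from the solvent-only DMSO control mean at a set confidence level in both duplicate runs; inconclusive means differs from solvent-only control mean in just one of two runs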;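 further: an EC20 dose of acetylcholine follows compound addition during the same imaging run; raw fluorescence intensity difference in instrument units with no normalization to controls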
M4 ag counter: activates rat M4 receptor in counter-screen for M1 agonists; actives 9% (n = 1,700); CHO M4/Gqi5 cells, Fluo-4 calcium fluorescence, agonist mode; actives lie on both sides; shares compounds with M1 ag; fluorescence change (max-min) at 10 µM; AID 1741;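 active means fluorescence change differing from the plate's solvent-only control wells at 99.7% confidence in both duplicates, whether higher or lower; inconclusive means differs from solvent controls in only one of two duplicates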
M1 antag confirm: M1 muscarinic receptor (rat) antagonism, confirmed | CHO-M1 cells, Fluo-4 calcium, ACh EC80 antagonism; stronger effect = lower value | shares compounds with M1 antagonist | calcium response (max-min fluorescence) at 10 µM | actives 43% (n = 1,700);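 active means calcium response below the same-plate mean of wells given acetylcholine alone at its 80%-effect dose, minus 3 SD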;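 further: raw fluorescence intensity difference in arbitrary instrument units and not normalized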
mGluR4 antag: mGluR4 (human) activity, M1 antagonist secondary assay. shares compounds with M1 antagonist. CHO-mGluR4 calcium flux, Fluo-4 fluorescence, glutamate EC80; stronger effect = lower value. fluorescence response (max-min) at 10 µM. actives 0.9% (n = 1,700);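 active means fluorescence response below the plate's average for near-maximal glutamate wells, less 3 SD of those wells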;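 further: raw unnormalized fluorescence span taken in the window right after glutamate addition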
* = called active by the depositor; i = inactive; ? = inconclusive; / = no result given; + = active, no number.

SMILES	BAP1 block	Ecoli tolC	Hsp90 inh	Ecoli WT expand	M1 antagonist	M1 ag	BAP1 inh conf	others
COc1ccc(-c2cc(C(=O)N3CCN(c4ccccn4)CC3)c3ccccc3n2)cc1	/	15	3	-9	-0.89	1.7	/
O=C(O)c1cc(-c2ccc([N+](=O)[O-])c(C(=O)O)c2)ccc1[N+](=O)[O-]	i	/	/	/	/	/	/
Clc1ccc(-n2ncc3c(N4CCCCCC4)ncnc32)cc1	i	11	-1	-7	0.36	-0.025	/
Cn1nc(-c2ccc(Cl)cc2)c2cc(C(=O)NC3CC3)sc21	+	4	-4	-6	1	0.13	155
CCc1cc2cc3c(cc2nc1SCC(=O)Nc1cc(C)on1)OCO3	+	1	-3	-10	-0.32	-0.22	93
O=C(Cc1cnn(-c2ccccc2)c1)c1ccc(O)c(O)c1O	/	/	/	24	/	/	/
COc1ccc(OC)c(NC(=O)c2cc3n(n2)C(C(F)(F)F)CC(c2ccc4c(c2)OCO4)N3)c1 (stereo not given)	+	31	2	/	-2.5	-0.41	102
Nc1nn(S(=O)(=O)c2cccc3nsnc23)cc1-c1ccc(Br)cc1	+	58	1	-8	0.054	-0.29	?
COCCNC(=O)C(c1cccs1)N(C(=O)Cn1nnc2ccccc21)c1cccc(C)c1 (stereo not given)	i	-30	-3	-1	-18*	-0.47	/	M1 antag confirm=679;mGluR4 antag=234
CC1(C)Cc2c(C#N)c(SCc3ccccc3)nc(N3CCOCC3)c2CO1	+	26	-1	-7	0.048	-0.08	121
CN(C)c1ccc(NC(=O)CSc2nc3ccccc3c(=O)n2C2CCCCC2)cc1	+	16	0	-9	0.61	1.3	57*
Cn1c(=O)n(CC(=O)N2CCOCC2)c2ccccc21	i	-13	-2	/	0.62	-0.17	/
CCCn1c(=O)c(C(=O)Nc2ccccc2C(=O)OCC)c(O)c2ccccc21	i	0	-4	-17	0.12	-0.31	/
CCCCOc1ccc(NC2=NC3(CCCC3)N=C(N)N2)cc1	+	59	-1	46	-3*	0.22	98	M1 antag confirm=477*;mGluR4 antag=226
CCn1c(=NC(=O)c2ccc(N3C(=O)CCC3=O)cc2)sc2c(OC)ccc(OC)c21	+	10	-4	-4	0.36	-0.074	117
CCOc1ccc2cc(C(=O)Nc3ccc(C)cc3)c(=O)oc2c1	i	/	/	/	/	/	/
COc1ccc(C(=O)NCCn2cc(SCC(=O)Nc3cc(C)on3)c3ccccc32)cc1OC	i	10	-5	3	-0.16	3.5*	/	M1 agonist conf=-27*;M4 ag counter=-53
C=CCOC(=O)C(C#N)c1nc2ccccc2nc1N1CCN(Cc2ccc3c(c2)OCO3)CC1 (stereo not given)	+	40	-9	-11	-1	-1.6	76
CCOC(=O)c1[nH]c(CSc2nnnn2-c2ccccc2C)c(C(=O)OCC)c1C	+	-3	-8	-2	0.19	0.084	93
CSCCC(/C(O)=C(\C#N)c1nc2ccccc2[nH]1)N1C(=O)c2ccccc2C1=O (stereo not given)	+	12	-3	-16	0.44	0.59	114
O=C(Nc1cccc(-c2nc3ccccc3[nH]2)c1)c1cccc(NC(=O)c2ccco2)c1	+	13	-7	-3	-0.98	5.1*	135	M1 agonist conf=-4.8;M4 ag counter=-21
CCOc1ccccc1OCCn1nnc2ccccc21	+	10	1	8	0.35	0.27	105
CC(C)c1cc(Nc2cccc(O)c2)cc(C(C)C)c1O	+	14	72*	/	0.05	1.3	82
CCc1nc2c(cnn2-c2ccc(Cl)cc2)c(=O)n1-c1ccc(OC)cc1	+	6	0	-11	-0.11	0.76	89
Cc1cc(Cl)ccc1OCCCC(=O)Nc1cccc2ccccc12	i	/	/	/	/	/	/
SMILES	BAP1 block	Ecoli tolC	Hsp90 inh	Ecoli WT expand	M1 antagonist	M1 ag	BAP1 inh conf	others
N#C/C(=C\c1ccc[nH]1)Sc1nc2ccccc2s1	+	100*	-4	12	0.046	0.45	86
CC1=C(C(=O)Nc2ccc(C)cc2)C(c2ccc(Cl)cc2)n2ncnc2N1 (stereo not given)	i	/	/	/	/	/	/
COC(=O)c1cc2nc(-c3ccc(OC)c(OC)c3)cc(C(F)(F)F)n2n1	+	-5	-3	-1	-0.03	-0.96	129
Cc1cccc(C(=O)Nc2ccc(C)c(F)c2)c1	i	/	/	/	/	/	/
CCc1cc2cc3c(cc2nc1SCC(=O)Nc1nnc(C)s1)OCCO3	/	/	/	-6	/	/	/
O=C(CSc1nnnn1C1CCCC1)NCc1ccccc1	/	/	/	1	/	/	/
Cc1cccn2c(=O)c3cc(C(=O)NC4CCCCC4)c(=N)n(CCN4CCOCC4)c3nc12	i	-20	-1	/	-2.4*	1.4	/	M1 antag confirm=461;mGluR4 antag=199
CC(=O)C12c3ccccc3C(c3ccccc31)C1C(=O)N(c3cccc(Cl)c3)C(=O)C12 (stereo not given)	i	/	/	/	/	/	/
O=C(CSc1nc2sc3c(c2c(=O)n1-c1ccccc1)CCC3)c1ccc2c(c1)OCCO2	i	/	/	/	/	/	/
CCOC(=O)c1cnc(SCC(=O)Nc2cc(OC)cc(OC)c2)nc1N	i	-3	2	-9	-0.25	-1.3	/
COc1ccc(-c2noc(-c3ccc(Cl)cc3)n2)cc1	+	-11	1	/	0.67	0.092	77
CSc1nnc(-c2cccs2)n1-c1ccccc1	i	1	2	4	0.44	0.62	/
CSc1ccc(C2C(C#N)=C(N)Oc3c2ccc(=O)c2c(C)oc(C)c32)cc1 (stereo not given)	+	10	-16	-3	0.55	7.2*	118	M1 agonist conf=15;M4 ag counter=-18
Cc1ccc(-n2nnnc2SCC(=O)Nc2ccc3c(c2)COC3=O)cc1C	+	3	-5	-2	-0.073	0	77
Cc1sc2nc(C(C)C)nc(SCC(=O)NCc3ccco3)c2c1C	i	30	-4	-5	-0.84	0.028	/
COc1ccc(C)cc1NC(=O)CN1CCN(S(=O)(=O)c2ccc(C(C)C)cc2)CC1	+	14	1	-14	0.35	-0.35	111

Screens deposited in PubChem BioAssay by several laboratories.
